Screens: PubChem BioAssay, The Scripps Research Institute Molecular Screening Center
SIAE inh: human SIAE inhibitors, primary screen, biochemical, fluorescence polarization, FP-Rh probe, 1536-well HTS; SIAE FP-Rh probe binding; inhibition, % at 9.66 µM; 0.69% of 370,000 active; AID 1053197, 2014;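 active = inhibition above a cutoff: mean of compounds within the control limits plus 3 SD of those, cut at about 17% in these data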;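 also: 0% = plate median of compound wells and 100% = probe without SIAE protein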
TDP2 inh: human TDP2 enzyme inhibitors, primary screen, biochemical, epi absorbance, recombinant enzyme. T5PNP hydrolysis, p-nitrophenol absorbance 415 nm. inhibition, % at 12.8 µM. 0.34% of 370,000 active. AID 720702, 2013;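 active = inhibition above the mean of all tested compounds plus 3 SD, set per campaign, cut at about 25% in these data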;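 also: 0% = DMSO with enzyme and 100% = buffer with substrate but no TDP2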
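Read-out basis: percent inhibition. System: recombinant human TDP2. Buffer or medium: Mg2+-containing Tris-HCl buffer, pH 7.5. Repeats: single replicate. Timing: reaction 2 h, 37 °C. Benchmarks: high control without enzyme, low control DMSO plus TDP2. Probe or stimulus: 5 mM T5PNP. Doses: 12.8 µM only. Measured by: epi absorbance of p-nitrophenol freed from T5PNP by hydrolysis.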
ABHD4 inh: ABHD4 inhibitors, primary screen, biochemical, fluorescence polarization, mouse; (Lyso)-N-acylphosphatidylethanolamine lipase (Mus musculus), Q8VD66; purified mABHD4, FP-Rh probe fluorescence polarization; inhibition, % at 8.92 µM; 0.54% of 370,000 active; AID 720543, 2013;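 active = inhibition exceeding the mean over every tested compound plus 3 SD, cut at about 30% in these data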;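 also: 0% = plate median of compound wells and 100% = S159A mutant with DMSO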
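System: mouse ABHD4 enzyme, wild type / Medium: HEPES pH 7.0, NaCl, Pluronic buffer / Reagent: FP-Rh activity-based fluorescent probe / Control set: S159A mutant high control, sample median low control / Detection: fluorescence polarization with parallel and perpendicular emission, 525/598 nm / Schedule: 45 min + 60 min at 25 °C / Compound dosing: 8.92 µM, single dose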
TCR-CD3 inh: inhibitors of human TCR-CD3 interaction, primary screen, biochemical, fluorescence, TAMRA-labeled TCR probe. inhibition, % at 9.4 µM. 0.37% of 360,000 active; in the data active = inhibition above about 19%;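 also: recombinant mutant TCR 2C K166C tagged with TAMRA read by polarization; 0% = receptor in buffer alone and 100% = receptor with positive control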
HTRA1 inhibitor: HTRA1 serine protease inhibitors, primary screen, biochemical, fluorescence polarization, HTS; Q92743; recombinant HTRA1, FP-rhodamine activity-based probe; inhibition, % at 5.96 µM; 0.5% of 340,000 active; AID 504803, 2011; in the data active = inhibition above about 36%;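 also: 0% = enzyme with DMSO and 100% = wells lacking enzyme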
Target sequence (Q92743 whole entry, looked up): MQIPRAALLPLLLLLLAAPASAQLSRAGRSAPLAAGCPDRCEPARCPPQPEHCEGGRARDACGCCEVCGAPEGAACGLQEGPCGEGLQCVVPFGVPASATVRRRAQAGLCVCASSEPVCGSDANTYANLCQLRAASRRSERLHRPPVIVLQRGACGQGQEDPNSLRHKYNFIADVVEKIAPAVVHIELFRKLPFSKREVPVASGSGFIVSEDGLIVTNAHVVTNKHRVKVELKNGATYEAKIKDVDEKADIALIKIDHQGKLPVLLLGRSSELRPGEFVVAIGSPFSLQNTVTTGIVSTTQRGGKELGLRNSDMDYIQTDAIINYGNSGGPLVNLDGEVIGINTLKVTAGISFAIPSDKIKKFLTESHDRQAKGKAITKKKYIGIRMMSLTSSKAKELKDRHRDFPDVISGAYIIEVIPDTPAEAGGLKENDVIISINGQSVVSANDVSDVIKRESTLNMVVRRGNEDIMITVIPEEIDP
LEDGF integ inh: blockers of LEDGF/p75-dependent integrase strand transfer – biochemical, TR-FRET, high throughput, primary screen | HIV-1 integrase (with human LEDGF/p75) | inhibition, % at 3.7 µM | TR-FRET IN-LEDGF/p75 DNA integration, Eu/Cy5 | 0.64% of 370,000 active;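 active = inhibition above the screen-wide mean plus 3 SD, cut at about 13% in these data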;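 also: signal is the Cy5 over europium emission ratio at 671 and 618 nm; 0% = plate median of compound wells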
TDP2 inh conf: human TDP2 enzyme inhibitors, retest, confirmation, biochemical, epi absorbance, recombinant enzyme. shares compounds with TDP2 inh. absorbance read-out. inhibition, % at 12.8 µM. 22% of 1,100 active; in the data active = inhibition above about 25%;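 also: 0% = vehicle with enzyme and 100% = no enzyme buffer only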
* hit, by the source's call; . = not tested or not shown. Hits are enriched below; roughly 2.2% of the tested compounds scored in any of these assays.

SMILES	SIAE inh	TDP2 inh	ABHD4 inh	TCR-CD3 inh	HTRA1 inhibitor	LEDGF integ inh	TDP2 inh conf
COCCCN1C(=O)[C@H](CC(=O)NCC23CC4CC(CC(C4)C2)C3)[C@]2(C(=O)OC)CCCCC=C12	0.9	1.6	1.9	.	.	-0.4	.
CC(=O)C(C(C)=O)C1(O)C(=O)c2ccccc2C1=O	-8.0	44.4*	8.2	-1.4	5.2	-3.3	68.2*
Cc1cccc(CN2CCSCC2)c1	4.8	27.3*	14.1	7.1	-0.1	5.2	-2.5
O=C(NN=Cc1ccc(F)cc1)c1ccccc1NS(=O)(=O)c1cccs1	1.1	5.6	0.2	0.5	3.8	0.8	.
CC(C)[C@H](NC(=O)C1CCN(S(=O)(=O)c2ccc(F)cc2)CC1)C(=O)NCc1ccncc1	-8.1	8.8	-1.4	0.2	6.2	-0.6	.
CC(C)(C)C(=O)[C@@H]1[C@@H]2C(=O)N(c3ccc4c(c3)OCCO4)C(=O)[C@@H]2C2c3ccccc3C=CN21 (some centres not stated)	-0.8	27.1*	1.5	-11.1	-6.6	7.6	8.6
Cc1ccc(NC2CCCN(C(=O)CN3C(=O)CSC3=O)C2)cc1C (configuration not stated)	6.6	13.4	-2.4	4.0	-0.9	2.3	.
CN1C2CCC1CC(N(CCc1ccccc1)C(=O)c1ccc(Cl)cc1)C2 (configuration not stated)	2.3	27.6*	-3.2	1.1	4.6	-6.8	6.6
Nc1ncnc2c1ncn2[C@@H]1O[C@H](CNCC#Cc2ccccc2)[C@@H](O)[C@H]1O	.	.	.	.	1.8	.	.
CC(=O)Nc1cccc(C(=O)O)n1	0.4	-2.1	4.4	2.2	4.1	-1.6	.
CC(=O)NC1=NN(c2ccccc2)C(=O)C1	5.2	54.5*	6.2	5.0	-0.8	8.2	5.3
CSC1=N/C(=C\c2ccc(C)s2)C(=O)S1	-4.7	-7.8	4.6	-1.2	-0.8	0.2	.
CCc1ccc(CNc2ccc3c(c2)ncn3CC)cc1	4.0	-13.7	9.5	3.7	5.4	1.4	.
Cc1ccc(-c2cc(-c3nnc(SCC(=O)NC4CCCCC4)n3N)[nH]n2)cc1	-5.4	3.4	-2.1	.	.	2.6	.
C=CCn1c(=NC(=O)c2cc(-c3cccs3)nc3ccccc23)sc2cc(S(N)(=O)=O)ccc21	-71.3	-7.3	-101.4	15.8	-129.6	-0.5	.
Nc1ccc2nn(-c3cccc4ccccc34)nc2c1	16.7	36.2*	3.7	2.3	5.7	2.4	35.9*
CC1=NN(Cc2cc(C(C)(C)C)c(O)c(C(C)(C)C)c2)C(=O)C1	3.2	25.2*	1.8	2.9	-25.7	-1.0	0.3
COCCN1C=C2C(=O)C(C)(OC(=O)C3CCCC3)C(=O)C(c3ccccc3)=C2C=C1CCCC(=O)OC (configuration not stated)	12.4	30.2*	5.8	-1.3	4.3	0.1	22.1
O=C1CCC(=O)N1CC(=O)N1CCCc2ccccc21	-5.7	24.6*	-1.1	-7.5	2.7	-1.1	12.6
COc1cccc(NC(=O)[C@H](CC(C)C)NC(=O)N2CCn3c2nc2ccccc23)c1	-11.3	2.9	-18.9	5.7	-23.6	3.7	.
Cc1oc(-c2ccccc2F)nc1CS(=O)(=O)CC(=O)NC(C)CCc1ccccc1 (configuration not stated)	2.3	26.7*	2.2	2.6	-12.8	0.9	-0.8
CC(C)Oc1cccc(-c2n[nH]c(=S)n2N=Cc2ccc(OCc3ccccc3)cc2)c1	4.7	10.2	-10.6	.	.	-0.7	.
COc1ccc(CN2CCN(Cc3ccco3)CC2)c(OC)c1	1.3	26.6*	14.0	-1.2	1.8	1.1	5.8
Cc1ccc(OCCNC(=O)c2ccc(NC(=O)CC3SC(N4CCCC4)=NC3=O)cc2)cc1 (configuration not stated)	-6.1	40.2*	-3.9	-4.6	-5.7	-4.5	-1.4
CCOc1ccccc1NC(=O)c1cc(S(=O)(=O)NCc2ccco2)ccc1F	-3.5	25.5*	-10.2	-4.5	-24.7	-2.8	-10.0
SMILES	SIAE inh	TDP2 inh	ABHD4 inh	TCR-CD3 inh	HTRA1 inhibitor	LEDGF integ inh	TDP2 inh conf
COc1ccc(N2C(=O)c3n[nH]c(C)c3C2c2ccc(F)cc2)cc1 (configuration not stated)	-0.5	8.7	-7.0	-1.1	.	-2.4	.
COc1cc(NCCCNC(C)C)c2nccc(C)c2c1	6.2	27.7*	16.7	9.2	18.1	12.4	27.6*
S=C(Nc1ccc2nsnc2c1)N1CCCCCC1	5.0	62.0*	1.1	4.8	-0.1	4.6	68.1*
NS(=O)(=O)c1ccc(NC(=O)COC(=O)c2ccc([N+](=O)[O-])s2)cc1	-0.3	27.5*	-7.2	-4.3	34.6	6.9	36.0*
COC(=O)CCCC1=CC2=C(c3ccccc3)C(=O)C(C)(OC(=O)C3CCCC3)C(=O)C2=CN1CC1CC1 (configuration not stated)	-0.4	22.6	13.2	0.1	0.3	3.0	.
N#Cc1nc(-c2ccc(F)cc2)oc1NCc1ccco1	-0.8	1.0	-2.2	-0.8	-0.8	6.7	.
O=C(C1CCCN1S(=O)(=O)c1ccc(Cl)s1)N1CCc2ccccc2C1 (configuration not stated)	7.0	10.6	8.3	.	.	-4.4	.
CCN1CCN(C(C)C(=O)NC2CCCCC2)CC1 (configuration not stated)	4.8	26.9*	8.1	7.1	2.4	7.4	8.3
CCCCCOc1ccc(CSCCNC(=S)Nc2ccccc2)cc1	-2.6	36.6*	-3.5	-2.3	-12.4	-3.7	-1.9
C[C@H]1[C@@H](NCc2cccs2)CC[C@@]23CCCN2C(=O)CCC[C@@H]13	10.1	5.6	-0.4	.	.	7.8	.
CCCCOC(=O)C1=C(C)NC2(O)c3ccccc3C(=O)C12O (configuration not stated)	-0.9	61.0*	-6.0	-5.6	4.4	2.7	25.4*
COc1cccc(CNC(=O)[C@H]2CCCN2C(=O)[C@H]2CCCN2C(=O)c2ccc(OC(F)(F)F)cc2)c1	4.1	-4.5	1.3	2.3	.	-1.7	.
CCC(C)(O)c1cnc(CC(C)C)c(=O)n1O (configuration not stated)	1.9	-17.4	-2.2	-4.8	.	4.3	.
CCOC(=O)C(=O)N/N=C/c1cccc(Br)c1	3.2	24.7*	-0.3	4.7	3.1	1.9	-4.4
Cc1ccc(S(=O)(=O)N2CCCC(C(=O)Nc3c(C)n(C)n(-c4ccccc4)c3=O)C2)cc1C (configuration not stated)	3.7	6.8	-4.6	.	.	2.9	.
